The values that follow come from ChEMBL document CHEMBL1123521, “Isozyme-specific enzyme inhibitors. 10. Adenosine 5'-triphosphate derivatives as substrates or inhibitors of methionine adenosyltransferases of rat normal and hepatoma tissues” (J Med Chem, 1986).

Data set [1] concerns the target T1, S-adenosylmethionine synthetase (MAT 1 and MAT 2) (Rattus norvegicus) (UniProt P13444+P18298). Nature of the data set: (§1) Inhibitory potency against rat methionine adenosyltransferase was reported. Format: protein assay. In short, it runs like this:
(§2)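 MAT-T partly purified from rat Novikoff hepatoma cells grown intraperitoneally in rats: cytosol extract, DEAE-cellulose, stored at -20 °C, diluted 10-fold for use. Assay run in duplicate, 37 °C for 30 min, in 150 mM KCl–15 mM MgCl2–5 mM DTT–50 mM Tris-HCl pH 8.2 with 60 μM [14C]methionine. Inhibitors given as 1:1 Mg complexes at two levels of 1-5 × Ki, with six to eight Mg-ATP levels (0.5-4.0 × KM).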

Data set [2] addresses S-adenosylmethionine synthase isoform type-2 (Rattus norvegicus) (UniProt P18298). The experiment in a line: Inhibitory potency against rat Methionine adenosyltransferase II. The method, boiled down: (§3)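 MAT-II from rat kidney extract, taken through DEAE chromatography and diluted 10-fold daily. Duplicate 30-min incubations at 37 °C in 150 mM KCl–15 mM MgCl2–5 mM DTT–50 mM Tris-HCl pH 8.2 with 60 μM [14C]methionine. Mg-complexed inhibitor used at two levels (1-5 × Ki) against six to eight Mg-ATP levels (0.5-4.0 × KM). Product counted on phosphocellulose disks.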

For data set [3], the target named is T1, S-adenosylmethionine synthetase (MAT 1 and MAT 2) (Rattus norvegicus). Nature of the data set: Relative inhibitory potency T/II in rat methionine adenosyltransferase.
In data set [4] the target is S-adenosylmethionine synthase isoform type-1 (Rattus norvegicus) (UniProt P13444). Nature of the data set: Half maximal velocity relative to Methionine adenosyltransferase. In short, it runs like this:
(§4)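 ATP analogues run as Mg complexes and checked for substrate activity at 1 mM with more enzyme (10 µL stock). Apparent KM from linear double-reciprocal plots. MAT-I: rat liver, 50 mM HEPES pH 7.5, 150 mM KCl, 7.5 mM MgSO4, 2 mM DTT, 380 µM [14C]methionine. MAT-II (rat kidney) and MAT-T (Novikoff hepatoma DEAE fraction): 50 mM Tris-HCl pH 8.2, 150 mM KCl, 15 mM MgCl2, 5 mM DTT, 60 µM [14C]methionine. 37 °C, 30 min, duplicates.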

For data set [5], the target named is T1, S-adenosylmethionine synthetase (MAT 1 and MAT 2) (Rattus norvegicus). The experiment in a line: Half maximal velocity relative to methionine adenosyltransferase. Format: protein assay. The method, boiled down: as §4
In data set [6] the target is S-adenosylmethionine synthase isoform type-2 (Rattus norvegicus) (UniProt P18298). The experiment in a line: Half maximal velocity relative to rat Methionine adenosyltransferase II. In short, it runs like this:
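DEAE-purified rat kidney MAT-II in 50 mM Tris-HCl pH 8.2, 150 mM KCl, 15 mM MgCl2, 5 mM DTT, with 60 µM [14C]methionine. Analogue checked for substrate activity at 1 mM using more enzyme. Incubated 37 °C for 30 min in duplicate. Acid-quenched product bound to phosphocellulose disks and counted; blanks lacked ATP. KM taken from linear double-reciprocal plots.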

In data set [7] the target is T1, S-adenosylmethionine synthetase (MAT 1 and MAT 2) (Rattus norvegicus). Nature of the data set: Inhibitory potency against rat Methionine adenosyltransferase was reported. Type of data set: protein assay. In short, it runs like this:
as §2

The target in data set [8] is S-adenosylmethionine synthase isoform type-2 (Rattus norvegicus) (UniProt P18298). The experiment in a line: Relative maximum velocity against rat kidney Methionine adenosyltransferase II. In short, it runs like this:
(§5)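 Analogues at 1 mM tested as substrates of MAT-II (rat kidney) or MAT-T (Novikoff hepatoma), using 10 μL of enzyme stock per assay. Run at 37 °C for 30 min in Tris-HCl pH 8.2 with 150 mM KCl and 15 mM MgCl2, plus 60 μM [14C]methionine. Radiolabelled product bound to phosphocellulose disks and counted. Kinetic constants came from double-reciprocal plots.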

The target in data set [9] is T1, S-adenosylmethionine synthetase (MAT 1 and MAT 2) (Rattus norvegicus). The experiment in a line: Relative maximum velocity against rat Methionine adenosyltransferase was reported. Format: protein assay. The method, boiled down:
as §5

Data set [10] concerns the target S-adenosylmethionine synthase isoform type-1 (Rattus norvegicus) (UniProt P13444). Nature of the data set: Inhibitory potency against rat Methionine adenosyltransferase I. In short, it runs like this:
(§6)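 Rat liver MAT-I, prepared free of MAT-II and MAT-III and diluted 5-fold. Duplicate assays at 37 °C, 30 min, in 150 mM KCl–7.5 mM MgSO4–2 mM DTT–50 mM HEPES pH 7.5 with 380 μM [14C]methionine. Two inhibitor levels (1:1 Mg complexes, 1-5 × Ki) run against six to eight Mg-ATP levels spanning 0.5-4.0 × KM. Ki taken from kinetic plots.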

Data set [11] shares this target. Nature of the data set: Relative maximum velocity against liver (MAT-I) in rat methionine adenosyltransferase was reported. In short, it runs like this: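 Substrate activity measured with rat liver MAT-I at 37 °C for 30 min, pH 7.5 HEPES buffer, with 380 μM [14C]methionine. ATP analogue at 1 mM, with a higher enzyme amount (10 μL stock). [14C]S-adenosylmethionine captured on phosphocellulose paper and counted by scintillation. Blanks lacked ATP. Constants taken from linear double-reciprocal plots.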

For data set [12], the target named is S-adenosylmethionine synthase isoform type-2 (Rattus norvegicus) (UniProt P18298). Nature of the data set: Relative maximum velocity against rat Methionine adenosyltransferase II. In short, it runs like this:
as §5

For data set [13], the system named is CSc1nc2c(N)ncnc2n1[C@@H]1O[C@H](COP(=O)(O)OP(=O)(O)OP(=O)(O)O)[C@@H](O)[C@H]1O. Nature of the data set: (§7) […] rat Methionine adenosyltransferase was reported. Format: protein assay. In short, it runs like this:
as §2

Data set [14] concerns CNc1nc2c(N)ncnc2n1C1O[C@H](COP(=O)(O)OP(=O)(O)OP(=O)(O)O)[C@@H](O)[C@H]1O. Described as §7. Type of data set: protein assay. In short, it runs like this: as §2
Data set [15] concerns Nc1ncnc2c1ncn2[C@@H]1O[C@H](COP(=O)(O)OP(=O)(O)OP(=O)(O)O)[C@@H](O)[C@H]1O. Nature of the data set: Inhibition of methionine adenosyltransferase in Novikoff Hepatoma(MAT-T), activity expressed as conc of Mg-ATP for half maximal velocity. Format: protein assay. The method, boiled down: (§8)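 Kinetics at 37 °C for 30 min, in duplicate, in 50 mM Tris-HCl pH 8.2, 150 mM KCl, 15 mM MgCl2, 5 mM DTT. Enzyme was MAT-T from ascites-passaged Novikoff hepatoma cells or MAT-II from rat kidney, both DEAE-cellulose fractions, with 60 µM [14C]methionine. Inhibitors given as 1:1 Mg complexes at two levels against six to eight Mg-ATP levels (0.5–4.0 × KM). Product counted on phosphocellulose disks.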

Data set [16] has as its target S-adenosylmethionine synthase isoform type-2 (Rattus norvegicus) (UniProt P18298). The data set is described as §1. The method, boiled down: as §2
Data set [17] has as its system Nc1ncnc2c1ncn2[C@@H]1O[C@H](COP(=O)(O)OP(=O)(O)OP(=O)(O)O)[C@@H](O)[C@H]1O. The experiment in a line: Inhibitory constant against rat kidney Methionine adenosyltransferase II, activity expressed as conc of Mg-ATP for half maximal velocity. The method, boiled down: as §8
For data set [18], the system named is CSc1nc2c(N)ncnc2n1[C@@H]1O[C@H](COP(=O)(O)OP(=O)(O)OP(=O)(O)O)[C@@H](O)[C@H]1O. Nature of the data set: (§9) Inhibitory constant against rat kidney Methionine adenosyltransferase II. In short, it runs like this:
as §3

Data set [19] has as its system CNc1nc2c(N)ncnc2n1C1O[C@H](COP(=O)(O)OP(=O)(O)OP(=O)(O)O)[C@@H](O)[C@H]1O. The data set is described as §9. The method, boiled down:
as §3

Data set [20] has as its system Nc1ncnc2c1ncn2C1O[C@H](COP(=O)(O)OP(=O)(O)OP(N)(=O)O)[C@@H](O)[C@H]1O. The description is as §9. The method, boiled down: as §3
Data set [21] relates to Nc1ncnc2c1ncn2[C@H]1C[C@H](O)[C@@H](COP(=O)(O)OP(=O)(O)OP(=O)(O)O)O1. Described as §9. The method, boiled down: as §3
For data set [22] the test system is unchanged. The experiment in a line: Inhibitory constant against rat liver Methionine adenosyltransferase I. The method, boiled down: as §6
Data set [23] relates to Nc1ncnc2c1ncn2[C@@H]1O[C@H](COP(=O)(O)OP(=O)(O)OP(=O)(O)O)[C@@H](O)[C@H]1O. The experiment in a line: […] rat liver Methionine adenosyltransferase I, activity expressed as conc of Mg-ATP for half maximal velocity. The method, boiled down: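 Rat liver MAT-I, free of MAT-II and MAT-III, was assayed in 50 mM HEPES pH 7.5, 150 mM KCl, 7.5 mM MgSO4, 2 mM DTT, with 380 µM [14C]methionine, at 37 °C for 30 min in duplicate. Mg-complexed inhibitor was used at two levels against six to eight Mg-ATP levels (0.5–4.0 × KM). Labelled product was captured on phosphocellulose and scintillation-counted; blanks lacked ATP.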

Sequence of S-adenosylmethionine synthase isoform type-1 (Rattus norvegicus) (P13444 whole entry, canonical isoform): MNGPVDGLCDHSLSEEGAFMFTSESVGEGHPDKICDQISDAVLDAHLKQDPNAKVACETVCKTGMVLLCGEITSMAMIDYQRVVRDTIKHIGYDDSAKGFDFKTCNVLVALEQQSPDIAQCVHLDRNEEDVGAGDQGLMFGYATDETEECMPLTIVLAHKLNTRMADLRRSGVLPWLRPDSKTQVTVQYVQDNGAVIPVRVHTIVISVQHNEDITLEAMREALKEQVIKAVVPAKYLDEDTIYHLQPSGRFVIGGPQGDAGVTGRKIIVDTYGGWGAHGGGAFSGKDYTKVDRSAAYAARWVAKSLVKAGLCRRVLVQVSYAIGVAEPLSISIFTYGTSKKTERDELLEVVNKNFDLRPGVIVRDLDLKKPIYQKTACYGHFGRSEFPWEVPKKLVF
Sequence of S-adenosylmethionine synthetase (MAT 1 and MAT 2) (Rattus norvegicus) (from UniProt P13444+P18298) (P18298 whole entry, looked up): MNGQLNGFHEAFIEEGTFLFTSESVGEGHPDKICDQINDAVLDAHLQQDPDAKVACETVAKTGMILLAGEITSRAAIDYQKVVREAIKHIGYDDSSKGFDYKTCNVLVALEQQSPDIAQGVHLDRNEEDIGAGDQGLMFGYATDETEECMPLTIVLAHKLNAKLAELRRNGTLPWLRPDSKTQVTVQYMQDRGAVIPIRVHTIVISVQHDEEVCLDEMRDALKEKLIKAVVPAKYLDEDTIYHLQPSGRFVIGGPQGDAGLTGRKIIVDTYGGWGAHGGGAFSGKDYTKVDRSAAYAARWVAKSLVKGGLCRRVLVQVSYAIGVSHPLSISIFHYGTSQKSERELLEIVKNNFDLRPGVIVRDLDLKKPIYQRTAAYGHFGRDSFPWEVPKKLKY
Sequence of S-adenosylmethionine synthetase (MAT 1 and MAT 2) (Rattus norvegicus) (from UniProt P13444+P18298) (P13444 whole entry, looked up): as the sequence (P13444 whole entry, canonical isoform) above
Sequence of S-adenosylmethionine synthase isoform type-2 (Rattus norvegicus) (P18298 whole entry, canonical isoform): as the sequence (P18298 whole entry, looked up) above
Sequence of S-adenosylmethionine synthase isoform type-2 (Rattus norvegicus), P18298 (P18298 whole entry, canonical isoform): as the sequence (P18298 whole entry, looked up) above
Sequence of S-adenosylmethionine synthase isoform type-1 (Rattus norvegicus), P13444 (P13444 whole entry, canonical isoform): as the sequence (P13444 whole entry, canonical isoform) above

Consider `CO[C@H]1[C@@H](O)[C@H](n2cnc3c(N)ncnc32)O[C@@H]1COP(=O)(O)OP(=O)(O)OP(=O)(O)O`, for which the Inhibition potency amounted to 0.78 in data set [1] and 0.82 in data set [2]. Besides, in [3], the Inhibition potency T/II came to 0.95.
As for `Nc1ncnc2c1ncn2[C@@H]1O[C@H](COP(=O)(O)OP(=O)(O)OP(=O)(O)O)[C@@H](O)[C@H]1O`, the Relative Vmax in data set [4], in data set [5] and in data set [6] was 100 each time.
For the compound `CSc1nc(N)c2ncn([C@@H]3O[C@H](COP(=O)(O)OP(=O)(O)OP(=O)(O)O)[C@@H](O)[C@H]3O)c2n1`, the Inhibition potency was 1.27 in data set [7] and 0.23 in data set [2]. In [3], this compound came in with an Inhibition potency T/II of 5.5.
`CCCCNc1ncnc2c1ncn2C1O[C@H](COP(=O)(O)OP(=O)(O)OP(=O)(O)O)[C@@H](O)[C@H]1O` (some centres undefined) registered an Inhibition potency in data set [2] of 0.26. The same compound showed an Inhibition potency T/II in [3] of 2.5.
In the case of `CSc1nc2c(N)ncnc2n1[C@@H]1O[C@H](COP(=O)(O)OP(=O)(O)OP(=O)(O)O)[C@@H](O)[C@H]1O`, the figures for the Relative Vmax in data set [8] and in data set [9] were 3.1 and 7.3, respectively. In addition, the Inhibition potency in data set [7] was found to be 0.7; in data set [2] it was 1.4. In data set [3], this compound showed an Inhibition potency T/II of 0.5.
Consider `CC(OP(=O)(O)OP(=O)(O)OP(=O)(O)O)[C@H]1O[C@@H](n2cnc3c(N)ncnc32)[C@H](O)[C@@H]1O` (some centres undefined), for which the Inhibition potency amounted to 1.75 in data set [1], 15.6 in data set [10] and 0.74 in [2]. In addition, the Inhibition potency T/II in data set [3] was 2.4.
Take `Nc1ncnc2c1ncn2[C@H]1C[C@H](O)[C@@H](COP(=O)(O)OP(=O)(O)OP(=O)(O)O)O1`: the Relative Vmax in data set [11] came out at 26; in data set [12], 6.5. In addition, the Inhibition potency is 0.091 in data set [10] and 0.035 in data set [2].
As for `Nc1ncnc2c1nc(SCCC(N)C(=O)O)n2C1O[C@H](COP(=O)(O)OP(=O)(O)OP(=O)(O)O)[C@@H](O)[C@H]1O` (some centres undefined), the Inhibition potency in [2] was determined as 0.27.
By Km is commonly meant the concentration of substrate that gives half-maximal velocity. Regarding “S-adenosylmethionine synthetase (MAT 1 and MAT 2) (Rattus norvegicus) (from UniProt P13444+P18298)”, the values for the Michaelis constant (Km) in [13], in data set [14] and in data set [15] were 200 µM, 230 µM and 140 µM, respectively.
For `CNc1nc2c(N)ncnc2n1C1O[C@H](COP(=O)(O)OP(=O)(O)OP(=O)(O)O)[C@@H](O)[C@H]1O` (some centres undefined), the results for the Relative Vmax in data set [8] and in data set [9] were 37 and 19, respectively. The Inhibition potency in [2] turned out to be 0.88; in data set [16], 0.61. This compound gave an Inhibition potency T/II in [3] of 0.69.
On to `Nc1ncnc2c1ncn2[C@@H]1O[C@H](COP(=O)(O)OP(=O)(O)NP(=O)(O)O)[C@@H](O)[C@H]1O`, for which the Inhibition potency amounted to 35 in data set [7] and 25.5 in [2]. Also, the Inhibition potency T/II in data set [3] came out at 1.4.
The corresponding values for `Nc1ncnc2c1ncn2[C@@H]1O[C@H](COP(=O)(O)CP(=O)(O)OP(=O)(O)O)[C@@H](O)[C@H]1O` are 0.41, 0.46 and 0.89.
`CO[C@@H]1[C@H](O)[C@@H](COP(=O)(O)OP(=O)(O)OP(=O)(O)O)O[C@H]1n1cnc2c(N)ncnc21`: the Inhibition potency turned out to be 0.82 in [1] and 1 in [2]. The compound further yielded an Inhibition potency T/II in data set [3] of 0.82.
For the compound “S-adenosylmethionine synthase isoform type-2 (Rattus norvegicus), P18298”, the Michaelis-Menten constant (Km) in data set [17] amounted to 140 µM; in data set [18] it was 100 µM; in data set [19], 160 µM; in [20], 3300 µM; in data set [21] it was 4000 µM.
On to `CCCC(OP(=O)(O)OP(=O)(O)OP(=O)(O)O)[C@H]1O[C@@H](n2cnc3c(N)ncnc32)[C@H](O)[C@@H]1O` (some centres undefined), for which the Inhibition potency in data set [1] worked out at 3.78; in data set [2] it was 2.92. Moreover, the Inhibition potency T/II in data set [3] is 1.3.
As to `Nc1ncnc2c1ncn2C1O[C@H](COP(=O)(O)OP(=O)(O)OP(N)(=O)O)[C@@H](O)[C@H]1O` (some centres undefined), in [8], the Relative Vmax was determined as 97. The same compound yielded an Inhibition potency in data set [2] of 0.042.
For “S-adenosylmethionine synthase isoform type-1 (Rattus norvegicus), P13444”, the Michaelis constant (Km) in [22] is 1540 µM; in data set [23], 140 µM.
